pKi: −log10 of the molar value.
target: T1, 5-hydroxytryptamine receptor 2C (Rattus norvegicus, UniProt P08909); test: Binding affinity against 5-hydroxytryptamine 1C receptor in rat using [3H]mesulergine as radioligand
T1 sequence (P08909 whole entry): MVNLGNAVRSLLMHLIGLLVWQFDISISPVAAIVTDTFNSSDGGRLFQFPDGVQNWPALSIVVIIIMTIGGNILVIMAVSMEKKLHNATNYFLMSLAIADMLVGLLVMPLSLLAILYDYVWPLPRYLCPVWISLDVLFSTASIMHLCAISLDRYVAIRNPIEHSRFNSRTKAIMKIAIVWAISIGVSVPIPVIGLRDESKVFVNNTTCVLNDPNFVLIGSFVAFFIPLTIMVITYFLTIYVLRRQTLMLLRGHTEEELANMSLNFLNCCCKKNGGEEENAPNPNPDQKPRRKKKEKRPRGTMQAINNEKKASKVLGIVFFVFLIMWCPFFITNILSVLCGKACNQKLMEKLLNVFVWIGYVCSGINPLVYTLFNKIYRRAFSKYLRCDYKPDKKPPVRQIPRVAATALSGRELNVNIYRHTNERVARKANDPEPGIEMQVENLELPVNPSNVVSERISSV
Summary of the method: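 Rat frontal cortex homogenate (male Sprague-Dawley, 200–250 g), washed in 50 mM Tris·HCl, 0.5 mM EDTA, 10 mM MgCl2, pH 7.4, with 0.1% ascorbate and 10⁻⁵ M pargyline. 10 mg wet tissue, 1 nM [3H]mesulergine, 100 nM spiperone to block 5-HT2 sites, nonspecific binding with 1.0 μM mianserin. Incubated 15 min at 37 °C, triplicates, filtration. Ki from IC50 via Cheng–Prusoff.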

First: CCN1CCC(C(=O)c2ccc(F)cc2)CC1
Second: CN1CCC(C(=O)c2ccc(F)cc2)CC1
The pKi of the first is 0.32 log units lower: 5.50 for the first, 5.82 for the second. The second binds more tightly here.

CN(C)CCn1c(=O)[nH]c2ccccc2c1=O and Cl.NCCn1c(=O)[nH]c2ccccc2c1=O cannot be ordered by pKi: less than 5.00 for the first, less than 5.00 for the second.

O=C(O)/C=C\C(=O)O.O=c1[nH]c2ccccc2c(=O)n1CCNCCCc1ccccc1 and O=C(O)/C=C\C(=O)O.O=c1[nH]c2ccccc2c(=O)n1CCNCCCCc1ccccc1 cannot be ordered by pKi: less than 5.00 for the first, less than 5.00 for the second.

Going from O=C(c1ccc(F)cc1)C1CCN(CCn2c(=O)[nH]c3ccccc3c2=O)CC1 [KETANSERIN] to O=C(O)C(=O)O.O=c1[nH]c2ccccc2c(=O)n1CCN1CCC(Cc2ccc(F)cc2)CC1, the pKi falls from 7.30 to 6.70 (0.60 log units).

O=C(O)/C=C\C(=O)O.O=c1[nH]c2ccccc2c(=O)n1CCN1CCC(Cc2ccccc2)CC1 and O=C(O)/C=C\C(=O)O.O=C(c1ccccc1)C1CCN(CCn2c(=O)[nH]c3ccccc3c2=O)CC1 are within 0.2 log units of each other in pKi: 6.01 for the first, 6.12 for the second.

Cl.O=c1[nH]c2ccccc2c(=O)n1CCN1CCCCC1 and CN1CCN(CCn2c(=O)[nH]c3ccccc3c2=O)CC1.Cl.Cl cannot be ordered by pKi: less than 5.00 for the first, less than 5.00 for the second.

O=C(O)C(=O)O.O=C(c1ccc(F)cc1)C1CCN(CCCc2ccccc2)CC1 and O=C(O)C(=O)O.O=C(c1ccc(F)cc1)C1CCN(CCCCc2ccccc2)CC1 are within 0.2 log units of each other in pKi: 6.03 for the first, 6.21 for the second.

Going from O=C(O)C(=O)O.O=C(c1ccc(F)cc1)C1CCN(CCc2ccccc2)CC1 to O=C(O)C(=O)O.O=C(c1ccc(F)cc1)C1CCN(Cc2ccccc2)CC1, the pKi falls from 6.84 to 5.52 (1.32 log units). The first binds more tightly here.

CN1CCN(C(=O)c2ccccc2)CC1 and CN1CCN(C(=O)c2ccc(F)cc2)CC1 cannot be ordered by pKi: less than 5.00 for the first, less than 5.00 for the second.

Going from O=C(c1ccc(F)cc1)C1CCNCC1 to O=C(c1ccccc1)C1CCNCC1, the pKi falls from 5.96 to less than 5.00.

O=C(c1ccccc1)N1CCNCC1 and c1ccc(CN2CCNCC2)cc1 cannot be ordered by pKi: less than 5.00 for the first, less than 5.00 for the second.

Compared with CN(CCCc1ccccc1)CCn1c(=O)[nH]c2ccccc2c1=O.O=C(O)C(=O)O, O=C(O)C(=O)O.O=c1[nH]c2ccccc2c(=O)n1CCN1CCC(C(O)c2ccccc2)CC1 (configuration not stated) is lower in pKi: 5.86 for the first, less than 5.00 for the second. The first binds more tightly here.

First: O=C(NCCN1CCC(C(=O)c2ccc(F)cc2)CC1)Nc1ccccc1.O=C(O)C(=O)O
Second: O=C(NCCN1CCC(C(=O)c2ccc(F)cc2)CC1)c1ccccc1.O=C(O)C(=O)O
The pKi of the first is 0.91 log units higher: 6.70 for the first, 5.79 for the second. The first binds more tightly here.

O=C(O)C(=O)O.O=C(c1ccc(F)cc1)C1CCN(CCCCCc2ccccc2)CC1 and Cl.O=C(CCCN1CCC(C(=O)c2ccc(F)cc2)CC1)c1ccccc1 are within 0.2 log units of each other in pKi: 6.38 for the first, 6.46 for the second.

CCN1CCC(C(O)c2ccc(F)cc2)CC1.O=C(O)/C=C\C(=O)O (configuration not stated) and CN1CCN(Cc2ccc(F)cc2)CC1.Cl.Cl cannot be ordered by pKi: less than 5.00 for the first, less than 5.00 for the second.

target: T1, 5-hydroxytryptamine receptor 2C; test: Binding affinity against 5-hydroxytryptamine 1C receptor

c1ccc(CC2CCNCC2)cc1 and CN1CCC(Cc2ccccc2)CC1.Cl cannot be ordered by pKi: less than 5.00 for the first, less than 5.00 for the second.

target: T2, Serotonin 2 (5-HT2) receptor (Rattus norvegicus, UniProt P30994+P08909+P14842); test: Inhibitory activity against 5-hydroxytryptamine 2 receptor; type: protein assay
Summary of the method: (§1)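 Male Sprague-Dawley rat (200–250 g) frontal cortex membranes in 50 mM Tris·HCl/0.5 mM EDTA/10 mM MgCl2, pH 7.4, plus 0.1% ascorbate and 10⁻⁵ M pargyline. […] Nonspecific binding defined by 1.0 μM cinanserin. Run in triplicate, 15 min at 37 °C, then filtration. Ki = IC50/(1 + D*/KD*).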

In order of rising IC50:
1. OC(c1ccccc1)C1CCN(CCc2ccc(F)cc2)CC1 (configuration not stated)  0.0009 µM
2. O=C1NCCN1CCN1CCN(C2CC(c3ccc(F)cc3)c3ccccc32)CC1 (configuration not stated)  0.0034 µM
3. CN1CCN(C2CC(c3ccc(F)cc3)c3ccccc32)CC1 (single isomer, unassigned; (+))  0.0049 µM

target: T2, Serotonin 2 (5-HT2) receptor; test: Binding affinity against 5-Hydroxy tryptamine 2 (5-hydroxytryptamine 2)receptor; type: protein assay

Molecule c1ccc(CC2CCNCC2)cc1 has a Ki greater than 10 µM.

For CN1CCC(Cc2ccccc2)CC1.Cl, the Ki was 3.87 µM.

target: Serotonin 2 (5-HT2) receptor (Rattus norvegicus, UniProt P14842); test: Binding affinity against 5-hydroxytryptamine 2 receptor in rat using [3H]ketanserin as radioligand
Summary of the method: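 Male Sprague-Dawley rat (200–250 g) frontal cortex membranes in 50 mM Tris·HCl/0.5 mM EDTA/10 mM MgCl2, pH 7.4, plus 0.1% ascorbate and 10⁻⁵ M pargyline. Nonspecific binding defined by 1.0 μM cinanserin. Run in triplicate, 15 min at 37 °C, then filtration. Ki = IC50/(1 + D*/KD*).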

In order of falling Ki:
1. O=C(c1ccccc1)C1CCNCC1  3.32 µM
2. O=C(O)/C=C\C(=O)O.O=c1[nH]c2ccccc2c(=O)n1CCNCCCc1ccccc1  0.66 µM
3. O=C(O)C(=O)O.O=c1[nH]c2ccccc2c(=O)n1CCN1CCC(C(O)c2ccccc2)CC1 (configuration not stated)  0.655 µM
4. CN(CCCc1ccccc1)CCn1c(=O)[nH]c2ccccc2c1=O.O=C(O)C(=O)O  0.64 µM
5. O=C(c1ccc(F)cc1)C1CCNCC1  0.43 µM
6. CCN1CCC(C(=O)c2ccc(F)cc2)CC1  0.26 µM
7. O=C(O)/C=C\C(=O)O.O=c1[nH]c2ccccc2c(=O)n1CCNCCCCc1ccccc1  0.18 µM
8. CN1CCC(C(=O)c2ccc(F)cc2)CC1  0.125 µM
9. O=C(O)/C=C\C(=O)O.O=c1[nH]c2ccccc2c(=O)n1CCN1CCC(Cc2ccccc2)CC1  0.032 µM
10. O=C(O)C(=O)O.O=C(c1ccc(F)cc1)C1CCN(Cc2ccccc2)CC1  0.025 µM
11. O=C(O)C(=O)O.O=C(c1ccc(F)cc1)C1CCN(CCCc2ccccc2)CC1  0.016 µM
12. O=C(NCCN1CCC(C(=O)c2ccc(F)cc2)CC1)c1ccccc1.O=C(O)C(=O)O  0.016 µM
13. O=C(O)C(=O)O.O=c1[nH]c2ccccc2c(=O)n1CCN1CCC(Cc2ccc(F)cc2)CC1  0.012 µM
14. O=C(O)C(=O)O.O=C(c1ccc(F)cc1)C1CCN(CCCCCc2ccccc2)CC1  0.01 µM
15. O=C(O)C(=O)O.O=C(c1ccc(F)cc1)C1CCN(CCc2ccccc2)CC1  0.0085 µM
16. O=C(O)/C=C\C(=O)O.O=C(c1ccccc1)C1CCN(CCn2c(=O)[nH]c3ccccc3c2=O)CC1  0.0065 µM
17. Cl.O=C(CCCN1CCC(C(=O)c2ccc(F)cc2)CC1)c1ccccc1  0.0065 µM
18. O=C(O)C(=O)O.O=C(c1ccc(F)cc1)C1CCN(CCCCc2ccccc2)CC1  0.0053 µM
19. O=C(NCCN1CCC(C(=O)c2ccc(F)cc2)CC1)Nc1ccccc1.O=C(O)C(=O)O  0.0043 µM

Work on CN(C)CCn1c(=O)[nH]c2ccccc2c1=O yielded a Ki greater than 10 µM.
With Cl.O=c1[nH]c2ccccc2c(=O)n1CCN1CCCCC1 the Ki was greater than 10 µM.
Molecule CN1CCN(C(=O)c2ccccc2)CC1 has a Ki greater than 10 µM.
For O=C(c1ccccc1)N1CCNCC1, the Ki was greater than 10 µM.
CN1CCN(C(=O)c2ccc(F)cc2)CC1 was tested, and the Ki was greater than 10 µM.
Molecule CN1CCN(CCn2c(=O)[nH]c3ccccc3c2=O)CC1.Cl.Cl has a Ki greater than 10 µM.
For CCN1CCC(C(O)c2ccc(F)cc2)CC1.O=C(O)/C=C\C(=O)O (configuration not stated), the Ki was greater than 10 µM.
CN1CCN(Cc2ccc(F)cc2)CC1.Cl.Cl showed a Ki greater than 10 µM.
Work on Cl.NCCn1c(=O)[nH]c2ccccc2c1=O yielded a Ki greater than 10 µM.
For c1ccc(CN2CCNCC2)cc1, the Ki was greater than 10 µM.

target: T2, Serotonin 2 (5-HT2) receptor; test: Inhibitory constant against 5-hydroxytryptamine 2 receptor; type: protein assay; summary of the method: as §1

For OC(c1ccccc1)C1CCN(CCc2ccccc2)CC1 (configuration not stated) [GLEMANSERIN], the Ki was 0.0125 µM.

target: T3, Serotonin 2 (5-HT2) receptor (Rattus norvegicus) (UniProt P30994+P08909+P14842); test: Selectivity for 5-HT1C and 5-HT2 receptors, ratio of Ki; type: protein assay
T3 sequence (P14842 whole entry, looked up, one chain of several): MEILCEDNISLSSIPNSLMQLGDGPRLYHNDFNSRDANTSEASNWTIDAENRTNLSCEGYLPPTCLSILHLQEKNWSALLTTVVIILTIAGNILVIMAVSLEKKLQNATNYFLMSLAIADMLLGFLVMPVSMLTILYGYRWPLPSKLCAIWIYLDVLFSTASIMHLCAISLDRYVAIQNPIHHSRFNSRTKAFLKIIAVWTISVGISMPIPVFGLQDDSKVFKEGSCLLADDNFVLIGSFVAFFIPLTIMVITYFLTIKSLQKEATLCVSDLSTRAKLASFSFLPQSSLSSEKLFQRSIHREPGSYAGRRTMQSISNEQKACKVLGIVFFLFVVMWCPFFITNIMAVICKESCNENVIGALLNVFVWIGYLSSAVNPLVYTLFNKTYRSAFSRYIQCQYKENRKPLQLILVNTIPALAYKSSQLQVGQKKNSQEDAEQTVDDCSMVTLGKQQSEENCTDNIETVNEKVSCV
T3 sequence (P30994 whole entry, looked up, one chain of several): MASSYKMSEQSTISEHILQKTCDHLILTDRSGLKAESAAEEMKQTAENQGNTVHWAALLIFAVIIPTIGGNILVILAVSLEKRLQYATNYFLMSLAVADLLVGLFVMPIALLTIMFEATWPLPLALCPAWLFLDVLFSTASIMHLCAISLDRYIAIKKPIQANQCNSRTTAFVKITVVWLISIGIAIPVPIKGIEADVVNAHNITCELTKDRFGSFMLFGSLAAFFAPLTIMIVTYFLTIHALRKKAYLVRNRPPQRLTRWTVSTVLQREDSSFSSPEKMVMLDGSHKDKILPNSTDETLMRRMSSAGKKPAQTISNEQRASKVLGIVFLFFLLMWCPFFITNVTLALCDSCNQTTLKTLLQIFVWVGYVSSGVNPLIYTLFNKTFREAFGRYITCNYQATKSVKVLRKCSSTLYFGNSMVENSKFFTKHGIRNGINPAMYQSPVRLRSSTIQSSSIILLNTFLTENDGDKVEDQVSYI
Summary of the method: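 Both come from rat frontal cortex competition assays run in triplicate for 15 min at 37 °C. The 5-HT1C assay used 1 nM [3H]mesulergine with 100 nM spiperone present. Ki values were derived from IC50 by Cheng–Prusoff.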

CN1CCC(Cc2ccccc2)CC1.Cl was tested, and the Ki ratio was greater than 2.

target: T3, Serotonin 2 (5-HT2) receptor (Rattus norvegicus); test: Selectivity ratio for 5-HT1C compared to 5-HT2 receptors.; type: protein assay
Summary of the method: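 Ratio of 5-HT1C Ki over 5-HT2 Ki. Both come from rat frontal cortex competition assays run in triplicate for 15 min at 37 °C. The 5-HT1C assay used 1 nM [3H]mesulergine with 100 nM spiperone present. […] Ki values were derived from IC50 by Cheng–Prusoff.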

CCN1CCC(C(=O)c2ccc(F)cc2)CC1 and CN1CCC(C(=O)c2ccc(F)cc2)CC1 are the same in Ratio: 12 for the first, 12 for the second.

O=C(O)/C=C\C(=O)O.O=c1[nH]c2ccccc2c(=O)n1CCNCCCc1ccccc1 and O=C(O)/C=C\C(=O)O.O=c1[nH]c2ccccc2c(=O)n1CCNCCCCc1ccccc1 cannot be ordered by Ratio: greater than 10 for the first, greater than 50 for the second.

Going from O=C(O)/C=C\C(=O)O.O=c1[nH]c2ccccc2c(=O)n1CCN1CCC(Cc2ccccc2)CC1 to O=C(O)/C=C\C(=O)O.O=C(c1ccccc1)C1CCN(CCn2c(=O)[nH]c3ccccc3c2=O)CC1, the Ratio rises from 30 to 115.

Compared with O=C(O)C(=O)O.O=C(c1ccc(F)cc1)C1CCN(CCCc2ccccc2)CC1, O=C(O)C(=O)O.O=C(c1ccc(F)cc1)C1CCN(CCCCc2ccccc2)CC1 is higher in Ratio: 60 for the first, 120 for the second.

Compared with O=C(O)C(=O)O.O=C(c1ccc(F)cc1)C1CCN(CCc2ccccc2)CC1, O=C(O)C(=O)O.O=C(c1ccc(F)cc1)C1CCN(Cc2ccccc2)CC1 is higher in Ratio: 15 for the first, 120 for the second.

First: O=C(c1ccc(F)cc1)C1CCNCC1
Second: O=C(c1ccccc1)C1CCNCC1
The Ratio of the first is lower: 2 for the first, greater than 3 for the second.

Going from CN(CCCc1ccccc1)CCn1c(=O)[nH]c2ccccc2c1=O.O=C(O)C(=O)O to O=C(O)C(=O)O.O=c1[nH]c2ccccc2c(=O)n1CCN1CCC(C(O)c2ccccc2)CC1 (configuration not stated), the Ratio rises from 2 to greater than 15.

First: O=C(NCCN1CCC(C(=O)c2ccc(F)cc2)CC1)Nc1ccccc1.O=C(O)C(=O)O
Second: O=C(NCCN1CCC(C(=O)c2ccc(F)cc2)CC1)c1ccccc1.O=C(O)C(=O)O
The Ratio of the first is lower: 50 for the first, 100 for the second.

Going from O=C(O)C(=O)O.O=C(c1ccc(F)cc1)C1CCN(CCCCCc2ccccc2)CC1 to Cl.O=C(CCCN1CCC(C(=O)c2ccc(F)cc2)CC1)c1ccccc1, the Ratio rises from 40 to 50.

O=C(O)C(=O)O.O=c1[nH]c2ccccc2c(=O)n1CCN1CCC(Cc2ccc(F)cc2)CC1 was tested, and the Ratio was 17.
